Bioassay records: PubChem, The Scripps Research Institute Molecular Screening Center
Most compounds without a hit are left out; they make up all but 2.9% or so of the library.
CHO-K1 Ca antag – counter-screen for M1 antagonists: effect in parental CHO-K1 cells; hit rate 0.6% among 360,000; inhibition, % at 3 µM; ATP-induced calcium, Fluo-8 fluorescence;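 active means inhibition above a per-plate cutoff, the plate's mean sample inhibition plus 3 SD, cut at about 24% in these data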;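 further: 0% = DMSO plus EC80 ATP and 100% = DMSO alone without ATP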
M1 ag parental – nonselective activator or artifact in parental CHO-K1 cells | Fluo-8 calcium fluorescence; scaled to maximal ATP response, vehicle zero | AID 602248 | activation, % at 3 µM | hit rate 0.48% among 360,000; in the data active means activation above about 15%;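 further: untransfected CHO-K1 host cells lacking M1 receptor as counterscreen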
OX1R antag-1 – antagonists of human orexin 1 receptor (OX1R). OX1R-expressing cells, FRET antagonist read-out. hit rate 1.8% among 330,000. inhibition, % at 6.6 µM. O43613. AID 485270; in the data active means inhibition mostly above about 38%, no sharp cut-off; inactive means mostly below about 40%;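 further: 0% = agonist challenge alone and 100% = reference antagonist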
Target sequence (O43613 whole entry, looked up): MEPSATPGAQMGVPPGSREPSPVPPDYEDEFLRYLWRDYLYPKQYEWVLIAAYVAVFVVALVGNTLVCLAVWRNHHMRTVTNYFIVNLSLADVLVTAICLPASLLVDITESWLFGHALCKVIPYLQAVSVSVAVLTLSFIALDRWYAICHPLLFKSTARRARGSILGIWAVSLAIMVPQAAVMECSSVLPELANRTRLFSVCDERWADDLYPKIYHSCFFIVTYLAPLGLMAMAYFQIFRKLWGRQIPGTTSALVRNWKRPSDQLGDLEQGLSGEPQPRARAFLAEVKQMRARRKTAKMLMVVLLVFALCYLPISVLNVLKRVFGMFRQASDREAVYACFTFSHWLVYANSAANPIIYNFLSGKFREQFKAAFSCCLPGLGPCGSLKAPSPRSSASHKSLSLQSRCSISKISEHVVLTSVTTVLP
CHO parental Ca – counter-screen: ATP calcium response change in parental CHO cells; hit rate 0.63% among 330,000; inhibition, % at 5.6 µM; parental CHO-K1, ATP-induced calcium, Fluo-8 fluorescence; AID 463079;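 active means inhibition above that plate's mean sample inhibition plus 3 SD, cut at about 26% in these data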;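 further: 0% = ATP-challenged DMSO wells and 100% = DMSO wells without ATP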
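Test system: untransfected parental CHO cell line; also added: ATP stimulus; dosing: 5.6 µM, single dose; signal: calcium-sensitive Fluo-8 fluorescence; measure: percent inhibition of ATP-evoked calcium rise, normalized to controls; benchmarks: low control ATP plus DMSO, high control DMSO only; replication: one well per compound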
OX1R antag-2 – antagonists of human orexin 1 receptor. CHO/OX1R cells, Fluo-8 calcium fluorescence, orexin A. inhibition, % at 5 µM. hit rate 0.43% among 330,000;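 active means inhibition above its plate's threshold, mean inhibition of all tested compounds on the plate plus 3 SD, cut at about 37% in these data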;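 further: 0% = orexin A challenge wells and 100% = SB-334867-A antagonist wells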
M1 PAM parental – counter-screen for M1 PAMs: effect in parental CHO-K1 cells; hit rate 0.02% among 360,000; activation, % at 3 µM; AID 602247; ATP EC20, Fluo-8 calcium fluorescence; 0% at ATP EC20, 100% at ATP max;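 active means activation above the run cutoff, the mean activation of all test compounds plus 3 SD, cut at about 40% in these data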;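 further: peak over basal fluorescence ratio in a 140 s read after ATP addition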
OX1R Fluo8 conf – OX1R (human) antagonism, confirmed; shares compounds with OX1R antag-2; CHO/OX1R cells, orexin A calcium Fluo-8 fluorescence; inhibition, % at 5 µM; hit rate 38% among 1,100; AID 492963; in the data active means inhibition above about 29%;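 further: 0% = agonist challenge alone and 100% = reference antagonist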
CHO Ca counter – counter-screen for OX1R antagonists: effect in parental CHO cells. shares compounds with OX1R antag-2. parental CHO-K1, ATP-induced calcium, Fluo-8 fluorescence. inhibition, % at 5.6 µM. hit rate 9.3% among 1,100. AID 492965;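 active means inhibition above a per-plate limit, the mean inhibition of that plate's test compounds plus 3 SD, cut at about 25% in these data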;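 further: 0% = ATP challenge with DMSO and 100% = DMSO without ATP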
OX1R HTRF conf – confirmation of human orexin 1 receptor antagonists, HTRF format; shares compounds with OX1R antag-1; OX1R-expressing cells, HTRF antagonist assay; inhibition, % at 6.6 µM; hit rate 49% among 1,800; in the data active means inhibition above about 55%;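 further: CHO cells expressing OX1R stimulated with orexin A at about EC80; 0% = agonist challenge alone and 100% = reference antagonist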
CHO-K1 HTRF – counter-screen: parental CHO-K1 HTRF response; hit rate 48% among 1,800; inhibition, % at 6.6 µM; AID 493232; parental CHO-K1 cells, HTRF counterscreen; shares compounds with OX1R antag-1; in the data active means inhibition above about 17%;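 further: 0% = agonist challenge with vehicle and 100% = vehicle alone without agonist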
* hit, by the source's call; · = no result shown.

SMILES	CHO-K1 Ca antag	M1 ag parental	OX1R antag-1	CHO parental Ca	OX1R antag-2	M1 PAM parental	OX1R Fluo8 conf	CHO Ca counter	OX1R HTRF conf	CHO-K1 HTRF
COc1cc(C2C(C#N)=C(N)N(Nc3ccccc3)C3=C2C(=O)CC(C)(C)C3)ccc1OCc1ccccc1 (stereo not drawn)	-3.2	1.5	4.4	-14.5	-10.0	5.1	·	·	·	·
O=C(CSc1cn(CCNC(=O)c2ccc3ccccc3c2)c2ccccc12)NCc1ccco1	11.2	1.6	28.6	12.6	22.3	-4.7	1.8	-10.8	·	·
C/C(=N\Nc1cccc([N+](=O)[O-])c1)c1ccccc1O	-9.5	2.5	76.4*	-9.8	28.0	18.2	2.1	12.5	47.0	7.0
O=C1C=CC(=O)N1CCCCCCCCCCN1C(=O)C=CC1=O	-5.3	2.1	·	·	·	18.6	·	·	·	·
Cc1cc(NC(=O)CCC(=O)N(Cc2cccs2)C(C(=O)NC2CCCC2)c2ccccc2)no1 (stereo not drawn)	-4.8	2.1	92.0*	-18.8	51.3*	10.9	43.9*	-33.1	93.2*	0.6
CC1ON=C(c2ccccn2)N(Cc2ccc(S(C)(=O)=O)cc2)C1=O (stereo not drawn)	6.2	0.6	·	·	·	4.8	·	·	·	·
COc1ccccc1C(=O)Nc1nc2cc3c(cc2s1)OCCO3	-15.5	1.5	106.1*	7.2	39.2	31.7	51.4*	-5.6	94.7*	4.2
O=C(c1ccccc1)c1ccc(OCC(O)CNCc2ccc(F)cc2)cc1 (stereo not drawn)	2.1	7.4	·	·	·	7.5	·	·	·	·
O=c1sc(Nc2ccccc2)nc2ccsc12	-2.9	-0.1	84.7*	-14.9	14.8	3.1	·	·	92.0*	8.9
CCc1cc2c(COC(=O)c3cc(S(=O)(=O)N4CCOCC4)ccc3F)cc(=O)oc2cc1O	-2.0	4.6	23.4	-7.8	33.2	-1.3	8.4	-10.0	·	·
O=S(=O)(CCSc1nc2ccccc2o1)c1nc2ccccc2s1	-14.1	7.0	41.1*	-1.2	61.6*	25.7	13.8	14.4	36.9	-4.2
CC1=C(C(=O)N2CCCCCC2)CC(CC(=O)NCCc2ccccn2)C(=O)N1CCCN1CCCC1=O (stereo not drawn)	-7.8	2.8	·	·	·	9.5	·	·	·	·
CN(C)c1ccc(/C=C/c2ccc3ccccc3n2)cc1	4.6	5.5	75.2*	14.1	62.2*	-1.3	52.2*	15.3	80.1*	8.2
COCCNC(=O)C(c1ccc(C)cc1)N(Cc1ccccc1)C(=O)CCC(=O)Nc1ccccn1 (stereo not drawn)	-5.0	1.2	72.2*	-21.3	31.7	10.6	39.5*	-10.2	88.4*	0.6
COc1cc(C(=O)OCC(=O)N2c3ccccc3NC(=O)C2(C)C)ccc1OCC(C)C	0.5	7.7	56.0*	7.1	27.9	-1.9	22.8	-2.7	56.2*	6.0
CCCCCCC(NC(=O)Cc1ccc2ccccc2c1)C(=O)O (stereo not drawn)	-7.0	-0.1	6.0	-7.2	-16.8	-5.4	·	·	·	·
COc1ccc(-c2ccc(CN3C(C(C)C)C(=O)N(Cc4cn(CC5CCCCC5)nn4)CCS3(=O)=O)cc2)cc1OC (stereo not drawn)	-6.8	1.2	·	·	·	5.2	·	·	·	·
Cc1cc(Br)cc2c1NC(=O)C2(c1c(C)n(C)n(-c2ccccc2)c1=O)c1c(C)n(C)n(-c2ccccc2)c1=O	-9.4	0.4	69.2*	-7.8	31.4	19.1	57.0*	-5.8	71.5*	8.4
O=c1c2ccccc2c(-c2ccccc2)nn1Cc1c(Cl)cccc1Cl	-11.5	0.2	5.2	-25.8	-35.1	19.0	·	·	·	·
O=C(CSc1nnc(Cn2nnc3ccccc32)o1)N(Cc1ccc(F)cc1)c1ccccc1	25.4*	11.5	77.6*	10.3	79.1*	8.7	50.5*	61.4*	70.3*	2.9
COc1cc(-c2nccc3cc4c(cc23)OCO4)cc(OC)c1OC	-9.4	4.3	·	·	·	13.3	·	·	·	·
O=C(CSc1nnnn1-c1ccccc1)Nc1ccc(Cl)cc1	-7.0	0.5	10.6	-7.7	-2.5	10.6	·	·	·	·
CCNc1oc(-c2cccc3ccccc23)nc1C#N	10.9	-0.1	89.2*	20.3	55.0*	7.7	39.2*	1.9	78.1*	5.0
CCn1c(C)csc1=NC(=O)c1ccccc1O	1.8	3.3	95.0*	-15.6	54.0*	0.9	41.8*	11.2	90.5*	0.2
O=C(COC(=O)c1cnc(Cl)c(Cl)c1)NC1CCCC1	7.9	0.3	·	·	·	-17.9	·	·	·	·
SMILES	CHO-K1 Ca antag	M1 ag parental	OX1R antag-1	CHO parental Ca	OX1R antag-2	M1 PAM parental	OX1R Fluo8 conf	CHO Ca counter	OX1R HTRF conf	CHO-K1 HTRF
COc1ccccc1NC(=O)COC(=O)c1ccc([N+](=O)[O-])s1	-7.5	2.0	90.7*	-13.5	-13.1	-10.3	·	·	37.1	48.4*
CN(Cc1ccccc1)S(=O)(=O)c1ccc2c(c1)n(C)c(=O)c(=O)n2C	-0.5	0.2	18.8	4.5	31.9	12.2	0.8	20.3	·	·
CS(=O)(=O)c1ccc(C(=O)Nc2cccc(-c3nc4ccccc4[nH]3)c2)cc1	-7.4	3.4	72.1*	-9.4	29.2	6.0	21.4	-5.0	63.0*	7.7
Cc1ccc(-c2csc3nnc(SCC(=O)Nc4nsc(-c5ccccc5)n4)n23)cc1	-26.0	0.4	81.8*	-31.5	67.9*	8.8	48.5*	-21.0	91.2*	6.3
CCOC(=O)N1CCN(C(=O)CSc2ccc(-c3ccccc3)nn2)CC1	-10.5	0.0	92.2*	-9.6	25.8	-1.1	26.9	2.9	82.4*	-2.5
COCCNC(=O)C(c1ccc(C)cc1)N(Cc1cccs1)C(=O)CCC(=O)Nc1ccccn1 (stereo not drawn)	-7.1	2.2	75.3*	-4.7	21.9	2.4	25.2	-14.5	82.1*	-1.0
O=C(CSc1nc2ncccc2[nH]1)Nc1ccccc1-c1ccccc1	-1.7	2.0	71.7*	-19.0	33.1	-12.3	31.1*	-4.9	72.0*	6.1
C=CCNc1oc(-c2cccc3ccccc23)nc1C#N	-6.7	0.0	68.6*	-12.4	42.9*	13.4	15.9	1.2	54.7*	7.0
O=C(CNC(=O)c1ccc(Oc2ccccc2)cc1)OCc1ccc(Br)cc1	9.2	1.1	8.2	16.6	33.7	-8.1	7.8	2.7	·	·
